According to ChEMBL document CHEMBL3272325, “Structure-activity relationships of dimeric Catharanthus alkaloids. 1. Deacetylvinblastine amide (vindesine) sulfate” (J Med Chem, 1978):

Legend:
Type in all cases: functional
Conditions in all cases: route intraperitoneal
[1] = Antitumor activity against mouse Ridgeway osteogenic sarcoma cells allografted in mouse at 0.2 to 0.3 mg/kg/day, ip
How it was run: (§1)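 Ridgeway osteogenic sarcoma and Gardner lymphosarcoma in mice, with sulfate salts given ip daily on days 1-9. Tumor growth inhibition versus controls scored in bands: +++ = 75-100%, ++ = 50-75%, ± = under 25%.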

[2] = Antitumor activity against mouse Gardner lymphosarcoma cell allografted in mouse at 0.2 to 0.3 mg/kg/day, ip; how it was run: as §1
[3] = Antitumor activity against mouse Ridgeway osteogenic sarcoma cells allografted in mouse at 1 to 2 mg/kg/day, ip
How it was run: (§2)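 Sulfate salts given ip on days 1-9 against ROS and GLS in mice; tumor growth scored as percent inhibition versus controls (+++ = 75-100%, ++ = 50-75%, ± = under 25%).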

[4] = Antitumor activity against mouse Gardner lymphosarcoma cell allografted in mouse at 1.0 to 2.0 mg/kg/day, ip; how it was run: as §2

| Compound | TGI [1] | TGI [2] | TGI [3] | TGI [4] |
| --- | --- | --- | --- | --- |
| CC[C@]1(O)C[C@H]2CN(CCc3c([nH]c4ccccc34)[C@@](C(=O)OC)(c3cc4c(cc3OC)N(C)[C@H]3[C@@](O)(C(=O)NN)[C@H](O)[C@]5(CC)C=CCN6CC[C@]43[C@@H]65)C2)C1 | 75% | 75% | – | – |
| CC[C@]1(O)C[C@@H]2C[C@H](c3cc4c(cc3OC)N(C)[C@H]3[C@@](O)(C(N)=O)[C@H](O)[C@]5(CC)C=CCN6CC[C@]43[C@@H]65)c3[nH]c4ccccc4c3CCN(C2)C1.O=S(=O)(O)O | – | – | <25% | <25% |
